# Assay results: ChEMBL document CHEMBL4387704, “Design, synthesis and biological evaluation of novel isoindolinone derivatives as potent histone deacetylase inhibitors” (Eur J Med Chem, 2019)
# The source made the active and inactive calls. The rule behind the calls is not given here.
# Assays:
# 786-0 = assay: Growth inhibition of human 786-0 cells assessed as cell growth inhibition at 10 uM incubated for 48 hrs by sulforhodamine B assay; format: functional; conditions: 786-0, 48 h, read-out: GI
# Histone deacetylase 2 = Histone deacetylase 2 (Homo sapiens, UniProt Q92769); assay: Inhibition of HDAC2 (unknown origin) using Fluor de Lys substrate by fluorescence assay relative to control
# Outline: (§1)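 Recombinant HDAC isoform assays run by a contract lab. Compounds in DMSO, 10-dose IC50 mode, 3-fold serial dilution from 50 μM. Duplicate runs; IC50 from curve fitting.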
# MDA-MB-435 = assay: Growth inhibition of human MDA-MB-435 cells assessed as cell growth inhibition at 10 uM incubated for 48 hrs by sulforhodamine B assay; format: functional; conditions: MDA-MB-435, 48 h, read-out: GI
# SK-OV-3 = assay: Growth inhibition of human SKOV3 cells assessed as cell growth inhibition at 10 uM incubated for 48 hrs by sulforhodamine B assay; format: functional; conditions: SK-OV-3, 48 h, read-out: GI
# UACC-62 = assay: Growth inhibition of human UACC62 cells assessed as cell growth inhibition at 10 uM incubated for 48 hrs by sulforhodamine B assay; format: functional; conditions: UACC-62, 48 h, read-out: GI
# SK-MEL-2 = assay: Growth inhibition of human SK-MEL-2 cells assessed as cell growth inhibition at 10 uM incubated for 48 hrs by sulforhodamine B assay; format: functional; conditions: SK-MEL-2, 48 h, read-out: GI
# TK-10 = assay: Growth inhibition of human TK10 cells assessed as cell growth inhibition at 10 uM incubated for 48 hrs by sulforhodamine B assay; format: functional; conditions: TK-10, 48 h, read-out: GI
# SNB-75 = assay: Growth inhibition of human SNB75 cells assessed as cell growth inhibition at 10 uM incubated for 48 hrs by sulforhodamine B assay; format: functional; conditions: SNB-75, 48 h, read-out: GI
# PC-3 = assay: Growth inhibition of human PC3 cells assessed as cell growth inhibition at 10 uM incubated for 48 hrs by sulforhodamine B assay; format: functional; conditions: PC-3, 48 h, read-out: GI
# K562 [1] = assay: Potency index, ratio of IC50 of chidamide to IC50 of test compound against human K562 cells; format: functional
# HL-60 = assay: Potency index, ratio of IC50 of chidamide to IC50 of test compound against human HL60 cells; format: functional
# [2] = Terminal half life in Sprague-Dawley rat at 1 mg/kg, iv by LC-MS/MS analysis; format: ADME, organism-based; conditions: in vivo, read-out: beta t1/2 (converted)
# Outline: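 Male SD rats (199-214 g), three per route, single dose 1 mg/kg iv or 10 mg/kg po. Jugular blood (~200 μL) into heparinized tubes at set times; plasma by centrifugation, protein precipitation with acetonitrile containing verapamil and glibenclamide; drug measured by LC-MS/MS.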
# SF-295 = assay: Growth inhibition of human SF295 cells assessed as cell growth inhibition at 10 uM incubated for 48 hrs by sulforhodamine B assay; format: functional; conditions: SF-295, 48 h, read-out: GI
# NCI-H522 = assay: Growth inhibition of human NCI-H522 cells assessed as cell growth inhibition at 10 uM incubated for 48 hrs by sulforhodamine B assay; format: functional; conditions: NCI-H522, 48 h, read-out: GI
# M14 = assay: Growth inhibition of human M14 cells assessed as cell growth inhibition at 10 uM incubated for 48 hrs by sulforhodamine B assay; format: functional; conditions: M14, 48 h, read-out: GI
# HCC 2998 = assay: Growth inhibition of human HCC2998 cells assessed as cell growth inhibition at 10 uM incubated for 48 hrs by sulforhodamine B assay; format: functional; conditions: HCC 2998, 48 h, read-out: GI
# HOP-62 = assay: Growth inhibition of human HOP62 cells assessed as cell growth inhibition at 10 uM incubated for 48 hrs by sulforhodamine B assay; format: functional; conditions: HOP-62, 48 h, read-out: GI
# HOP-92 = assay: Growth inhibition of human HOP92 cells assessed as cell growth inhibition at 10 uM incubated for 48 hrs by sulforhodamine B assay; format: functional; conditions: HOP-92, 48 h, read-out: GI
# A498 = assay: Growth inhibition of human A498 cells assessed as cell growth inhibition at 10 uM incubated for 48 hrs by sulforhodamine B assay; format: functional; conditions: A498, 48 h, read-out: GI
# HCT-116 [3] = assay: Potency index, ratio of IC50 of chidamide to IC50 of test compound against human HCT116 cells; format: functional
# A549 = assay: Growth inhibition of human A549 cells assessed as cell growth inhibition at 10 uM incubated for 48 hrs by sulforhodamine B assay; format: functional; conditions: A549, 48 h, read-out: GI
# SW-620 = assay: Growth inhibition of human SW620 cells assessed as cell growth inhibition at 10 uM incubated for 48 hrs by sulforhodamine B assay; format: functional; conditions: SW-620, 48 h, read-out: GI
# OVCAR-3 = assay: Growth inhibition of human OVCAR3 cells assessed as cell growth inhibition at 10 uM incubated for 48 hrs by sulforhodamine B assay; format: functional; conditions: OVCAR-3, 48 h, read-out: GI
# K562 [4] = assay: Antiproliferative activity against human K562 assessed as reduction in cell viability measured after 72 hrs using alamar blue based fluorescence method; format: functional; conditions: K562, 72 h
# Outline: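 Leukemia lines grown in IMDM with penicillin/streptomycin, HL-60 with 20% FBS and K562 with 10% FBS, at 37 °C, 5% CO2. Cells in 96-well plates exposed to drug for 72 h. Alamar blue (1 mM solution) added for 5–6 h, fluorescence read at 530/590 nm.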
# HCT-116 [5] = assay: Antiproliferative activity against human HCT116 assessed as reduction in cell viability measured after 72 hrs using alamar blue based fluorescence method; format: functional; conditions: HCT-116, 72 h
# Outline: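 HCT116 and MCF-7 grown in McCoy's 5A with 10% FBS and penicillin/streptomycin at 37 °C, 5% CO2. Cells plated in 96-well format and exposed to drug for 72 h. Alamar blue (1 mM solution) added, incubated 5–6 h, fluorescence read at 530/590 nm.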
# [6] = target: Protein deacetylase HDAC6 (Homo sapiens) (UniProt Q9UBN7); assay: Inhibition of HDAC6 (unknown origin) using Fluor de Lys substrate by fluorescence assay relative to control; outline: as §1
# MOLT-4 = assay: Growth inhibition of human MOLT4 cells assessed as cell growth inhibition at 10 uM incubated for 48 hrs by sulforhodamine B assay; format: functional; conditions: MOLT-4, 48 h, read-out: GI
# EKVX = assay: Growth inhibition of human EKVX cells assessed as cell growth inhibition at 10 uM incubated for 48 hrs by sulforhodamine B assay; format: functional; conditions: read-out: GI
# [7] = AUC (0 to t) in Sprague-Dawley rat at 1 mg/kg, iv by LC-MS/MS analysis; format: ADME, organism-based; conditions: in vivo
# MCF7 = assay: Potency index, ratio of IC50 of chidamide to IC50 of test compound against human MCF7 cells; format: functional
# Sequence of Histone deacetylase 2 (Q92769 whole entry, canonical isoform): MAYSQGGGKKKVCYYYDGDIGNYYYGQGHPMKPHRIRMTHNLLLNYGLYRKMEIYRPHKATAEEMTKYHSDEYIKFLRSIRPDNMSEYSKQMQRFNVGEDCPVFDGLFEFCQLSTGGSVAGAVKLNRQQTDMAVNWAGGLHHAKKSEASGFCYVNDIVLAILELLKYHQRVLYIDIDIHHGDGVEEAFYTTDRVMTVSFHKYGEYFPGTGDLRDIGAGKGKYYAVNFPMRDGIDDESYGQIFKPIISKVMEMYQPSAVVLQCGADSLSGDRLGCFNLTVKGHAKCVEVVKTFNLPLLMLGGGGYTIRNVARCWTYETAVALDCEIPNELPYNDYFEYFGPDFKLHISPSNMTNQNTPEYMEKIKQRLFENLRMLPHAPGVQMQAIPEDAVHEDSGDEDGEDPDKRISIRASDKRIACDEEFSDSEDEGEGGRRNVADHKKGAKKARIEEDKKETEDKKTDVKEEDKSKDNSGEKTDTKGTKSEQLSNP
# Sequence of Protein deacetylase HDAC6 (Homo sapiens) (Q9UBN7 whole entry): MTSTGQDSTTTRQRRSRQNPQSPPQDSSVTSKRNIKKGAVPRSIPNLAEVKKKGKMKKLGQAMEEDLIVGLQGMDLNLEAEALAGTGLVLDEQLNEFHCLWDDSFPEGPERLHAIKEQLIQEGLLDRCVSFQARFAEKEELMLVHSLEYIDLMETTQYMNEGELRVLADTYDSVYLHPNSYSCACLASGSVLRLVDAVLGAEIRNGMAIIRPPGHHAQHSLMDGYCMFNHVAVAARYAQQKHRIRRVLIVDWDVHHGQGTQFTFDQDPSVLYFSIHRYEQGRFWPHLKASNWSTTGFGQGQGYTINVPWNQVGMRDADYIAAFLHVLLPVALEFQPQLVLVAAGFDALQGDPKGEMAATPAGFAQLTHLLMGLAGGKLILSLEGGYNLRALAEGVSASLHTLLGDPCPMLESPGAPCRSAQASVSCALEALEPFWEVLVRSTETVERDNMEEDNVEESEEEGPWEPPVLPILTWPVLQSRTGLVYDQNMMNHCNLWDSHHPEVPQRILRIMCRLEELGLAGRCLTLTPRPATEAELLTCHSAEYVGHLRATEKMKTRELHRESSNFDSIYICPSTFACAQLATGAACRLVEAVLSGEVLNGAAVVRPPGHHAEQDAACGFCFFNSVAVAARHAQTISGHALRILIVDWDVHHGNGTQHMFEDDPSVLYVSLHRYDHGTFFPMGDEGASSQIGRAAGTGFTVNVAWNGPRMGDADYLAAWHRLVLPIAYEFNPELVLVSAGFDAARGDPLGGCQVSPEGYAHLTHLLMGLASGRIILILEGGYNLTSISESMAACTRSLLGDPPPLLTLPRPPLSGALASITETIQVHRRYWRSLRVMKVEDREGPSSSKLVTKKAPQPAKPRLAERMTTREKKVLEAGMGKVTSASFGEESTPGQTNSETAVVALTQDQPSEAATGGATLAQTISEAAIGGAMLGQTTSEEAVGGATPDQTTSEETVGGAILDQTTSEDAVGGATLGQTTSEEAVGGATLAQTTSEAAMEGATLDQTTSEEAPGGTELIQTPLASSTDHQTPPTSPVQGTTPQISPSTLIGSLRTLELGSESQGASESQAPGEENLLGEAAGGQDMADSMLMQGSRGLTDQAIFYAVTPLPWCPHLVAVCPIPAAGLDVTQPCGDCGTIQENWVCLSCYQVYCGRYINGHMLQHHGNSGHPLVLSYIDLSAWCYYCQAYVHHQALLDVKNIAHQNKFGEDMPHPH
smiles,measurement,setting,value
Nc1cc(F)ccc1NC(=O)c1ccc(CNC(=O)/C=C2\NC(=O)c3ccccc32)cc1,inhibition of growth at 10 µM,786-0,7.02%
same,IC50,Histone deacetylase 2,75 nM
same,inhibition of growth at 10 µM,MDA-MB-435,28.8%
same,inhibition of growth at 10 µM,SK-OV-3,29.5%
same,inhibition of growth at 10 µM,UACC-62,57.8%
same,inhibition of growth at 10 µM,SK-MEL-2,52%
same,inhibition of growth at 10 µM,TK-10,72.3%
same,inhibition of growth at 10 µM,SNB-75,30.6%
same,inhibition of growth at 10 µM,PC-3,39.4%
same,Ratio IC50,K562 [1],4
same,Ratio IC50,HL-60,5
same,half-life,[2],23.4 min
same,inhibition of growth at 10 µM,SF-295,16.2%
same,inhibition of growth at 10 µM,NCI-H522,70.7%
same,inhibition of growth at 10 µM,M14,29.4%
same,inhibition of growth at 10 µM,HCC 2998,20.4%
same,inhibition of growth at 10 µM,HOP-62,29.9%
same,inhibition of growth at 10 µM,HOP-92,58.6%
same,inhibition of growth at 10 µM,A498,47.1%
same,Ratio IC50,HCT-116 [3],2.5
same,inhibition of growth at 10 µM,A549,12.2%
same,inhibition of growth at 10 µM,SW-620,40.1%
same,inhibition of growth at 10 µM,OVCAR-3,42%
same,IC50,K562 [4],193 nM
same,IC50,HCT-116 [5],432 nM
same,inhibition,[6],inactive
same,inhibition of growth at 10 µM,MOLT-4,63%
same,inhibition of growth at 10 µM,EKVX,11.7%
same,AUC(0-t),[7],781 ng·h/mL
same,Ratio IC50,MCF7,2
